Measurements published in ChEMBL document CHEMBL2407079, “Potent DGAT1 Inhibitors in the Benzimidazole Class with a Pyridyl-oxy-cyclohexanecarboxylic Acid Moiety” (ACS Med Chem Lett, 2013).
Each block holds one molecule with its values, some of them ahead of it.

Columns and labels:
[1] = molecular target: T1, Diacylglycerol O-acyltransferase 1 (Mus musculus, UniProt Q9Z2A7); assay: Inhibition of mouse DGAT1
T1 sequence (Q9Z2A7 whole entry): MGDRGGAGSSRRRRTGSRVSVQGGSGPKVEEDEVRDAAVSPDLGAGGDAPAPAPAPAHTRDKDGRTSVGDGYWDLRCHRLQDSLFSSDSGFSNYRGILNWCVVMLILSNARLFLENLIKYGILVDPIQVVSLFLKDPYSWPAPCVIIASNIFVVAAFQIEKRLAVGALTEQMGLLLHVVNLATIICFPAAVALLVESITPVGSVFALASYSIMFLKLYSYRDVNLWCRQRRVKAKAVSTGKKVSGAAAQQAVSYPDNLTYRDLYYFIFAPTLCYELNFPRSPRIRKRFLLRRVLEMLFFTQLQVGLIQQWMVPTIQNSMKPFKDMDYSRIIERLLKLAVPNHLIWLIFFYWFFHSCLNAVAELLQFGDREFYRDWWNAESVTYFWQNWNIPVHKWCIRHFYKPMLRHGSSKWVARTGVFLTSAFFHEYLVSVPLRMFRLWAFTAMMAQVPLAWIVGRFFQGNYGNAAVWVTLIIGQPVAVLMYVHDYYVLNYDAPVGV

[2] = molecular target: T2, Diacylglycerol O-acyltransferase 1 (Homo sapiens, UniProt O75907); assay: Inhibition of human DGAT1
T2 sequence (O75907 whole entry): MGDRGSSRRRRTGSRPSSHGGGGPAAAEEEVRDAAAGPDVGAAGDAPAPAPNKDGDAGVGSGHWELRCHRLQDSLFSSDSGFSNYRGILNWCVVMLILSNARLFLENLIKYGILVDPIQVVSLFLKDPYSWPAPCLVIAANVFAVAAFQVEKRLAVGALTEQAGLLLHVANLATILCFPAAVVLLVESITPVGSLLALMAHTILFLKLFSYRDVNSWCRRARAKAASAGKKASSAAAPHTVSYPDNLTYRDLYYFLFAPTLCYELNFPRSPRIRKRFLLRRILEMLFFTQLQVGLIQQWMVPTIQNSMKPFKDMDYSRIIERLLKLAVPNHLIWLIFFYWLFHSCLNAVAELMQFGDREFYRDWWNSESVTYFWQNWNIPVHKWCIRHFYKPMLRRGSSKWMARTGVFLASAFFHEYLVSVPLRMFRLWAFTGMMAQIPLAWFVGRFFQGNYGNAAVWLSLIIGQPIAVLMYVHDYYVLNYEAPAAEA

[3] = Lipophilicity, log D of the compound by HPLC analysis; assay type: physicochemical
[4] = Ratio of drug uptake in ileum to blood of mouse at 3 mg/kg, po at 2 to 25 hrs; assay type: ADME, organism-based; design: dose 3 mg/kg, route oral
Summary of the method: (§1)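 Mice dosed orally at 3 mg/kg within a repeat lipid tolerance test. Drug levels (μM) measured in blood and in intestinal segments (duodenum, jejunum, ileum) at 2, 5 and 25 h after dosing. Tissue-to-blood ratio taken from the segment and blood concentrations at each time point.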

[5] = Ratio of drug uptake in jejunum to blood of mouse at 3 mg/kg, po at 2 to 25 hrs; assay type: ADME, organism-based; design: dose 3 mg/kg, route oral; summary of the method: as §1
[6] = Biodistribution in mouse duodenum at 3 mg/kg, po at 2 hrs; assay type: ADME, organism-based; design: dose 3 mg/kg, route oral; settings: read-out: Drug uptake
Summary of the method: (§2)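 Mice, single oral dose of 3 mg/kg. Drug concentration (μM) determined in blood and in duodenum, jejunum and ileum segments at 2, 5 and 25 h.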

[7] = Biodistribution in mouse jejunum at 3 mg/kg, po at 25 hrs; assay type: ADME, organism-based; design: dose 3 mg/kg, route oral; settings: read-out: Drug uptake; summary of the method: as §2
[8] = Biodistribution in mouse duodenum at 3 mg/kg, po at 5 hrs; assay type: ADME, organism-based; design: dose 3 mg/kg, route oral; settings: read-out: Drug uptake; summary of the method: as §2
[9] = Biodistribution in mouse blood at 3 mg/kg, po at 25 hrs; assay type: ADME, organism-based; design: dose 3 mg/kg, route oral; settings: whole blood, read-out: Drug uptake; summary of the method: as §2
[10] = Biodistribution in mouse ileum at 3 mg/kg, po at 2 hrs; assay type: ADME, organism-based; design: dose 3 mg/kg, route oral; settings: read-out: Drug uptake; summary of the method: as §2
Mus musculus [11] = assay: Reduction in triglyceride excursion in mouse at 3 mg/kg, po by lipid tolerance test; assay type: functional; design: scale not given: the % may be the effect or the level left
[12] = Ratio of drug uptake in duodenum to blood of mouse at 3 mg/kg, po at 2 to 25 hrs; assay type: ADME, organism-based; design: dose 3 mg/kg, route oral; summary of the method: as §1
[13] = Biodistribution in mouse jejunum at 3 mg/kg, po at 5 hrs; assay type: ADME, organism-based; design: dose 3 mg/kg, route oral; settings: read-out: Drug uptake; summary of the method: as §2
[14] = Biodistribution in mouse ileum at 3 mg/kg, po at 25 hrs; assay type: ADME, organism-based; design: dose 3 mg/kg, route oral; settings: read-out: Drug uptake; summary of the method: as §2
[15] = Biodistribution in mouse blood at 3 mg/kg, po at 5 hrs; assay type: ADME, organism-based; design: dose 3 mg/kg, route oral; settings: whole blood, read-out: Drug uptake; summary of the method: as §2
[16] = Biodistribution in mouse ileum at 3 mg/kg, po at 5 hrs; assay type: ADME, organism-based; design: dose 3 mg/kg, route oral; settings: read-out: Drug uptake; summary of the method: as §2
[17] = Biodistribution in mouse jejunum at 3 mg/kg, po at 2 hrs; assay type: ADME, organism-based; design: dose 3 mg/kg, route oral; settings: read-out: Drug uptake; summary of the method: as §2
[18] = Biodistribution in mouse blood at 3 mg/kg, po at 2 hrs; assay type: ADME, organism-based; design: dose 3 mg/kg, route oral; settings: whole blood, read-out: Drug uptake; summary of the method: as §2
[19] = Biodistribution in mouse duodenum at 3 mg/kg, po at 25 hrs; assay type: ADME, organism-based; design: dose 3 mg/kg, route oral; settings: read-out: Drug uptake; summary of the method: as §2
[20] = Bioavailability in Sprague-Dawley rat at 1 mg/kg, iv; assay type: ADME, organism-based; settings: in vivo
Summary of the method: (§3)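 Sprague–Dawley rats; intravenous dose of 1 mg/kg given as a solution in EtOH/PEG400/water (10:50:40).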

[21] = Clearance in Sprague-Dawley rat at 1 mg/kg, iv; assay type: ADME, organism-based; design: dose 1 mg/kg, route intravenous; settings: in vivo; summary of the method: as §3
[22] = Half life in Sprague-Dawley rat at 1 mg/kg, iv; assay type: ADME, organism-based; design: dose 1 mg/kg, route intravenous; settings: in vivo; summary of the method: as §3
Rattus norvegicus = assay: Dose normalized AUC in Sprague-Dawley rat at 1 mg/kg, iv and 2 mg/kg, po; assay type: ADME, organism-based; settings: in vivo
Summary of the method: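 Sprague–Dawley rats; 1 mg/kg iv and 2 mg/kg p.o., both as solutions in EtOH/PEG400/water (10:50:40). Plasma AUC measured for the parent and, where applicable, for the epimerized metabolite formed in vivo.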

Mus musculus [23] = assay: Reduction in triglyceride excursion in mouse at 10 mg/kg, po measured at 18 hrs by lipid tolerance test; assay type: functional; design: scale not given: the % may be the effect or the level left
Summary of the method: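 Mouse lipid tolerance test. Oral dose of 10 mg/kg as a suspension in 0.5% methylcellulose; triglyceride reduction read at 18 h.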

[24] = Volume of distribution at steady state in Sprague-Dawley rat at 1 mg/kg, iv; assay type: ADME, organism-based; design: dose 1 mg/kg, route intravenous; settings: in vivo, read-out: Vdss; summary of the method: as §3

Compound: O=C(O)C[C@H]1CC[C@H](c2ccc(-c3ccc(-c4nc5ccc(C(F)(F)F)cc5[nH]4)cn3)cc2)CC1
- IC50 [1]: 2.8 nM
- IC50 [2]: 3.5 nM
- logD [3]: 1.97

Compound: O=C(O)[C@H]1CC[C@@H](Oc2ccc(-c3ccc(-c4nc5cc(F)c(F)cc5[nH]4)cn3)cn2)CC1
- IC50 [1]: 3.4 nM
- IC50 [2]: 1.4 nM
- logD [3]: 1.28

Compound: O=C(O)[C@H]1CC[C@@H](Oc2ccc(-c3ccc(-c4nc5ccccc5[nH]4)cn3)cn2)CC1
- Kp [4]: > 30
- Kp [5]: > 30
- IC50 [1]: 8.1 nM
- concentration at 2 h [6]: 8.32 µM
- concentration at 25 h [7]: 3.06 µM
- concentration at 5 h [8]: 8.76 µM
- concentration at 25 h [9]: 10 nM
- concentration at 2 h [10]: 3.89 µM
- Activity (Mus musculus [11]): 95%
- Kp [12]: > 30
- concentration at 5 h [13]: 6.01 µM
- concentration at 25 h [14]: 620 nM
- concentration at 5 h [15]: 51 nM
- IC50 [2]: 4 nM
- concentration at 5 h [16]: 1720 nM
- concentration at 2 h [17]: 5.51 µM
- concentration at 2 h [18]: 114 nM
- concentration at 25 h [19]: 1760 nM

Further lines, with some results ahead:

- IC50 [1]: 4.6 nM
- IC50 [2]: 3.9 nM
Compound: O=C(O)[C@H]1CC[C@@H](Oc2ccc(-c3ccc(-c4nc5ccc(OC(F)(F)F)cc5[nH]4)cn3)cn2)CC1

- IC50 [1]: 3.7 nM
- bioavailability [20]: 19%
- clearance [21]: 3 mL/min/kg
- half-life [22]: 222 min
- AUC/dose (Rattus norvegicus): 2.4 µM·h/mg/kg
- IC50 [2]: 2.1 nM
- logD [3]: 1.42
- Vd [24]: 0.34 L/kg
Compound: O=C(O)[C@H]1CC[C@@H](Oc2ccc(-c3ccc(-c4nc5ccc(Cl)cc5[nH]4)cn3)cn2)CC1
- Activity (Mus musculus [23]): 144%
